Laboratory results as given in paper PMC8904266 (Drug Design, Development and Therapy, 2022).
Values joined by “and” are separate entries in the source; they are usually repeats but may differ in a detail not shown here. Identical values can stand only once. Each block holds one compound with its values, some of them ahead of it.

Experiments:
A549 lung cancer cells = test: In vitro antitumor MTT assay, A549; type: cell-based, human; conditions: for IC50: Homo sapiens, A549, 24 h, read-out: IC50 A549; for selectivity index to A549: WISH versus A549
In short: (§1)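 ATCC cell lines grown in RPMI-1640 with 10% FBS, penicillin/streptomycin, at 37 °C and 5% CO2. Seeded at 1.0×10^4 cells/well for 48 h, then treated 24 h with a range of test compound concentrations. MTT (5 mg/mL solution) added for 4 h; formazan dissolved in DMSO and read at 570 nm. IC50 from percent viability; mean ± S.D. of three separate experiments.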

[1] = system: Caco-2 colon cancer cells; test: In vitro antitumor MTT assay, Caco-2; type: cell-based, human; conditions: Homo sapiens, Caco-2, 24 h, read-out: IC50 Caco-2
In short: as §1

MDA breast cancer cells = test: In vitro antitumor MTT assay, MDA; type: cell-based, human; conditions: for IC50: Homo sapiens, 24 h, read-out: IC50 MDA; for selectivity index to MDA: WISH versus MDA
In short: as §1

WISH normal cell line = test: Cytotoxic effect against normal cell line; type: cell-based; conditions: read-out: IC50 WISH
HepG-2 hepatoma cells = test: In vitro antitumor MTT assay, HepG-2; type: cell-based, human; conditions: for selectivity index to HepG-2: WISH versus HepG-2; for IC50: read-out: IC50 HepG-2, MTT, 24 h treatment, mean of three experiments
In short: as §1

[2] = In vitro antitumor MTT assay, Caco-2; type: cell-based, human; conditions: human, Caco-2
In short: as §1

VEGFR-2 kinase = VEGFR-2 kinase (Homo sapiens, UniProt P35968); test: biochemical; conditions: VEGFR-2, IC50, VEGFR-2 Kinase Assay Kit (BPS-Bioscience), luminescence
HepG-2 cells [3] = test: Cell cycle analysis; type: cell-based, human; conditions: HepG-2, 9.52 µM, 48 h
HepG-2 cells [4] = test: Annexin V-FITC/PI apoptosis assay; type: cell-based, human
In short: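 HepG-2 cells seeded and incubated 24 h, then exposed to test compound at 9.52 µM. Harvested cells washed 3× in PBS, […] double-stained with Annexin V-FITC/propidium iodide for 20 min in the dark. Early/late apoptotic and necrotic fractions measured by flow cytometry. Mean ± SEM of 3 experiments; unpaired t-test versus untreated control.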

BAX = test: Western blot analysis, BAX; type: cell-based, human; conditions: HepG-2, 9.52 µM, 48 h
In short: (§2)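 HepG-2 treated 48 h with 9.52 µM test compound or DMSO control. Lysed at pH 7.4 (Tris, EDTA, EGTA, NaCl, NP-40, Triton X-100, protease/phosphatase inhibitors), freeze-thawed at −80 °C, sonicated and centrifuged. 30 µg protein run on SDS-PAGE and blotted to PVDF. Primary antibody 1:1000 overnight at 4 °C; HRP secondary 1:2000. ECL detection; bands normalized to β-actin, control set to 1; mean ± SEM, n=3.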

Bcl-2 = test: Western blot analysis, Bcl-2; type: cell-based, human; conditions: HepG-2, 9.52 µM, 48 h
In short: as §2

BAX/Bcl-2 ratio = test: Western blot analysis, BAX/Bcl-2 ratio; type: cell-based, human; conditions: HepG-2, 9.52 µM, 48 h
In short: as §2

caspase-3 = test: Western blot analysis, caspase-3; type: cell-based, human; conditions: HepG-2, 9.52 µM, 48 h
In short: as §2

p53 = test: Western blot analysis, p53; type: cell-based, human; conditions: 48 h
In short: as §2

VEGFR-2 kinase, sequence (P35968 20-1356): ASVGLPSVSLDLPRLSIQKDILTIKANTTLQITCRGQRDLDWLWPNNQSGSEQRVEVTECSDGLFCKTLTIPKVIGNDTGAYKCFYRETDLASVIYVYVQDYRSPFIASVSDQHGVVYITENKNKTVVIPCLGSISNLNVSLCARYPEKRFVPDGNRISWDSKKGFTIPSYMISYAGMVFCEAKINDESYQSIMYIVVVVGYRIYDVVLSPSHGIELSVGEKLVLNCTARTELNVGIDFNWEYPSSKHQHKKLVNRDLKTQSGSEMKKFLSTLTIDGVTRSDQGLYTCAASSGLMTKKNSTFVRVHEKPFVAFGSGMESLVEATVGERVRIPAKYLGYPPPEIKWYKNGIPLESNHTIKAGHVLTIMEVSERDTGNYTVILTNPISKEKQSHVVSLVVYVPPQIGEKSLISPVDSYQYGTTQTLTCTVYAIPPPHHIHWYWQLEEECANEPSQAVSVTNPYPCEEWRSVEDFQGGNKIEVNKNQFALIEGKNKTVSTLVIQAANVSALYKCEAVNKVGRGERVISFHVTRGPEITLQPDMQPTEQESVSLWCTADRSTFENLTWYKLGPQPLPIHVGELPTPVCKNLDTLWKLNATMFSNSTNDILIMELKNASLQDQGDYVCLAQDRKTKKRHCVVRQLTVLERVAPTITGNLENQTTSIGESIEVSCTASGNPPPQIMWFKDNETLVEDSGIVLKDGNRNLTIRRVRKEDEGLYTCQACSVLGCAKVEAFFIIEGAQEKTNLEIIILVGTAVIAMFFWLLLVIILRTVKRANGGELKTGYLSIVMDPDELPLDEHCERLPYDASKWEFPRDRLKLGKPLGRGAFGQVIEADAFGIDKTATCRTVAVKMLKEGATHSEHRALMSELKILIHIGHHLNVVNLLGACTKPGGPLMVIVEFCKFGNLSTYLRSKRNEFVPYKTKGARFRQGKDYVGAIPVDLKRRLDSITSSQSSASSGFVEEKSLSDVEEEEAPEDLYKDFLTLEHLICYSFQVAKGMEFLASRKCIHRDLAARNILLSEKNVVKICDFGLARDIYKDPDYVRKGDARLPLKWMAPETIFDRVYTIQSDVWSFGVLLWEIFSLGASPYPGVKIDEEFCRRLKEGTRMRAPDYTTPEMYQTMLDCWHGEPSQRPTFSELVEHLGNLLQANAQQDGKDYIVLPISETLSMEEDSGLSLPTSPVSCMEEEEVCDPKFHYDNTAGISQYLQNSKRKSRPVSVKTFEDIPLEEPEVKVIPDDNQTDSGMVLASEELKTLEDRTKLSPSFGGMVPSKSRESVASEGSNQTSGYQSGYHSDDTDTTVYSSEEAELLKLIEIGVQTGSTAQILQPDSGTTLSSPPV

SMILES: O=C(CN1CCN(c2nc3ccccc3nc2Cl)CC1)Nc1ccccc1 [Compound 10a, 2-(4-(3-chloroquinoxalin-2-yl)piperazin-1-yl)-N-phenylacetamide]
- IC50 (A549 lung cancer cells): 9.03 µM
- IC50 [1]: 14.2 µM
- IC50 (MDA breast cancer cells): 14.4 µM
- IC50 (WISH normal cell line): 30.5 µM

SMILES: COc1ccc(NC(=O)CN2CCN(c3nc4ccccc4nc3Cl)CC2)cc1 [Compound 10b, 2-(4-(3-chloroquinoxalin-2-yl)piperazin-1-yl)-N-(4-methoxyphenyl)acetamide]
- IC50 (A549 lung cancer cells): 6.48 µM
- IC50 [1]: 14.6 µM
- IC50 (MDA breast cancer cells): 11.6 µM
- IC50 (WISH normal cell line): 45.7 µM

SMILES: O=C(CN1CCN(c2nc3ccccc3nc2Cl)CC1)Nc1ccc(Cl)cc1 [Compound 10c, N-(4-chlorophenyl)-2-(4-(3-chloroquinoxalin-2-yl)piperazin-1-yl)acetamide]
- IC50 (A549 lung cancer cells): 9.57 µM
- IC50 [1]: 9.42 µM
- IC50 (MDA breast cancer cells): 11.3 µM
- IC50 (WISH normal cell line): 48 µM

SMILES: O=C(CN1CCN(c2nc3ccccc3nc2Cl)CC1)Nc1ccc(F)cc1 [Compound 10d, 2-(4-(3-chloroquinoxalin-2-yl)piperazin-1-yl)-N-(4-fluorophenyl)acetamide]
- IC50 (A549 lung cancer cells): 10.9 µM
- IC50 [1]: 32.8 µM
- IC50 (MDA breast cancer cells): 16.6 µM
- IC50 (WISH normal cell line): 82.2 µM

SMILES: Cc1ccc(NC(=O)CN2CCN(c3nc4ccccc4nc3Cl)CC2)cc1 [Compound 10e, 2-(4-(3-chloroquinoxalin-2-yl)piperazin-1-yl)-N-(p-tolyl)acetamide]
- IC50 (A549 lung cancer cells): 11.6 µM
- selectivity index to A549 (A549 lung cancer cells): 9.18
- selectivity index to HepG-2 (HepG-2 hepatoma cells): 13.17
- selectivity ratio at 24 h [2]: 6.51
- IC50 [1]: 16.3 µM
- IC50 (MDA breast cancer cells): 14.3 µM
- selectivity index to MDA (MDA breast cancer cells): 7.43
- IC50 (WISH normal cell line): 106 µM
- IC50 (VEGFR-2 kinase): 0.241 ± 0.021 µM

SMILES: CC(=O)c1ccc(NC(=O)CN2CCN(c3nc4ccccc4nc3Cl)CC2)cc1 [Compound 10f, N-(4-acetylphenyl)-2-(4-(3-chloroquinoxalin-2-yl)piperazin-1-yl)acetamide]
- IC50 (A549 lung cancer cells): 10.3 µM
- IC50 [1]: 28.4 µM
- IC50 (MDA breast cancer cells): 16.1 µM
- IC50 (WISH normal cell line): 65.5 µM

SMILES: O=C(CN1CCN(c2nc3ccccc3nc2Cl)CC1)Nc1ccc([N+](=O)[O-])cc1 [Compound 10g, 2-(4-(3-chloroquinoxalin-2-yl)piperazin-1-yl)-N-(4-nitrophenyl)acetamide]
- IC50 (A549 lung cancer cells): 8.36 µM
- IC50 [1]: 15.9 µM
- IC50 (MDA breast cancer cells): 10.5 µM
- IC50 (WISH normal cell line): 85 µM
- IC50 (VEGFR-2 kinase): 0.332 ± 0.028 µM

SMILES: O=C(CN1CCN(c2nc3ccccc3nc2Cl)CC1)NCc1ccccc1 [Compound 11, N-benzyl-2-(4-(3-chloroquinoxalin-2-yl)piperazin-1-yl)acetamide]
- IC50 (A549 lung cancer cells): 10.6 µM
- selectivity index to A549 (A549 lung cancer cells): 12.18
- selectivity index to HepG-2 (HepG-2 hepatoma cells): 13.57
- selectivity ratio at 24 h [2]: 10.4
- IC50 [1]: 12.5 µM
- IC50 (MDA breast cancer cells): 11.5 µM
- selectivity index to MDA (MDA breast cancer cells): 11.22
- IC50 (WISH normal cell line): 129 µM
- IC50 (VEGFR-2 kinase): 0.19 µM and 0.192 µM
- cell accumulation in the G2/M phase (HepG-2 cells [3]; control 15.16%): 25.22%
- cell accumulation rate at S phase (HepG-2 cells [3]; control 20.14%): 46.10%
- cell accumulation percentage in phase G1 (HepG-2 cells [3]; control 63.18%): 27.37%
- increase of early apoptosis rate compared to control (HepG-2 cells [4]; HepG-2, 9.52 µM): about 9 fold
- increase of late apoptosis compared to control (HepG-2 cells [4]; HepG-2, 9.52 µM): 3 fold
- Necrosis (HepG-2 cells [4]; HepG-2, 9.52 µM, 48 h, control 0.11, mean ± SEM): 0.17 ± 0.01
- Apoptosis, Late (HepG-2 cells [4]; HepG-2, 9.52 µM, 48 h, control 0.13, mean ± SEM): 0.38 ± 0.09
- Apoptosis, Early (HepG-2 cells [4]; HepG-2, 9.52 µM, 48 h, control 4.75, mean ± SEM): 43.60% and 43.60 ± 4.16 %
- effect on HepG-2 necrosis (HepG-2 cells [4]; HepG-2, 9.52 µM, in words): weak effect
- viability at 9.52 µM (HepG-2 cells [4]; Homo sapiens, HepG2, 48 h, read-out: Viable cells): 56 ± 4.19%
- BAX protein expression level compared to control (BAX; in words): double increase
- Protein Level (Normalized to β-Actin) BAX (BAX; control set to 1, mean ± SEM): 2.16 ± 0.22
- Bcl-2 expression level compared to control (Bcl-2; in words): decreased to half
- Protein Level (Normalized to β-Actin) Bcl-2 (Bcl-2; control set to 1, mean ± SEM): 0.50 ± 0.03
- increase in BAX/Bcl-2 ratio compared to control (BAX/Bcl-2 ratio): 4 fold
- Protein Level (Normalized to β-Actin) BAX/Bcl-2 Ratio (BAX/Bcl-2 ratio; control set to 1, mean ± SEM): 4.25 ± 0.47
- increase in caspase-3 level compared to untreated cells (caspase-3): 2.3 fold
- Protein Level (Normalized to β-Actin) Caspases-3 (caspase-3; control set to 1, mean ± SEM): 2.32 ± 0.11
- increase in P53 expression compared to control (p53; HepG-2, 9.52 µM (IC50 value)): 3 fold
- Protein Level (Normalized to β-Actin) P53 (p53; HepG-2, 9.52 µM, control set to 1, mean ± SEM): 3.07 ± 0.24

SMILES: O=C(CN1CCN(c2nc3ccccc3[nH]c2=O)CC1)NCc1ccccc1 [Compound 14, N-benzyl-2-(4-(3-oxo-3,4-dihydroquinoxalin-2-yl)piperazin-1-yl)acetamide]
- IC50 (A549 lung cancer cells): 14.7 µM
- IC50 [1]: 16.6 µM
- IC50 (MDA breast cancer cells): 20 µM
- IC50 (WISH normal cell line): 35.7 µM

SMILES: CNC(=O)c1cc(Oc2ccc(NC(=O)Nc3ccc(Cl)c(C(F)(F)F)c3)cc2)ccn1 [Sorafenib, reference compound]
- IC50 (A549 lung cancer cells): 14.1 µM
- IC50 [1]: 9.25 µM
- IC50 (MDA breast cancer cells): 10.8 µM

More lines, main results first:

- IC50 (A549 lung cancer cells): 11.2 µM
- IC50 [1]: 13.2 µM
- IC50 (MDA breast cancer cells): 17.9 µM
- IC50 (VEGFR-2 kinase): 0.258 ± 0.023 µM
SMILES: O=C(CN1CCN(c2nc3ccccc3[nH]c2=O)CC1)Nc1ccccc1 [Compound 13a, 2-(4-(3-oxo-3,4-dihydroquinoxalin-2-yl)piperazin-1-yl)-N-phenylacetamide]
- IC50 (WISH normal cell line): 106 µM

- IC50 (A549 lung cancer cells): 11 µM
- IC50 (HepG-2 hepatoma cells): 8.83 µM
- IC50 [1]: 10.5 µM
- IC50 (MDA breast cancer cells): 14.7 µM
- IC50 (VEGFR-2 kinase): 0.471 ± 0.034 µM
SMILES: COc1ccc(NC(=O)CN2CCN(c3nc4ccccc4[nH]c3=O)CC2)cc1 [Compound 13b, N-(4-methoxyphenyl)-2-(4-(3-oxo-3,4-dihydroquinoxalin-2-yl)piperazin-1-yl)acetamide]
- selectivity index to A549 (A549 lung cancer cells): 9.94
- selectivity index to HepG-2 (HepG-2 hepatoma cells): 12.35
- selectivity ratio at 24 h [2]: 10.4
- selectivity index to MDA (MDA breast cancer cells): 7.40
- IC50 (WISH normal cell line): 109 µM

- IC50 (A549 lung cancer cells): 12.8 µM
- IC50 [1]: 9.05 µM
- IC50 (MDA breast cancer cells): 12.1 µM
SMILES: O=C(CN1CCN(c2nc3ccccc3[nH]c2=O)CC1)Nc1ccc(Cl)cc1 [Compound 13c, N-(4-chlorophenyl)-2-(4-(3-oxo-3,4-dihydroquinoxalin-2-yl)piperazin-1-yl)acetamide]
- IC50 (WISH normal cell line): 42.1 µM

- IC50 (A549 lung cancer cells): 13.4 µM
- IC50 (HepG-2 hepatoma cells): 8.35 µM
- IC50 [1]: 13 µM
- IC50 (MDA breast cancer cells): 14.4 µM
- IC50 (VEGFR-2 kinase): 0.602 ± 0.048 µM
SMILES: O=C(CN1CCN(c2nc3ccccc3[nH]c2=O)CC1)Nc1ccc(F)cc1 [Compound 13d, N-(4-fluorophenyl)-2-(4-(3-oxo-3,4-dihydroquinoxalin-2-yl)piperazin-1-yl)acetamide]
- IC50 (WISH normal cell line): 60.5 µM

- IC50 (A549 lung cancer cells): 12.6 µM
- IC50 [1]: 14.3 µM
- IC50 (MDA breast cancer cells): 18.5 µM
SMILES: Cc1ccc(NC(=O)CN2CCN(c3nc4ccccc4[nH]c3=O)CC2)cc1 [Compound 13e, 2-(4-(3-oxo-3,4-dihydroquinoxalin-2-yl)piperazin-1-yl)-N-(p-tolyl)acetamide]
- IC50 (WISH normal cell line): 39.6 µM

- IC50 (A549 lung cancer cells): 11.3 µM
- IC50 (HepG-2 hepatoma cells): 8.4 µM
- IC50 [1]: 9.01 µM
- IC50 (MDA breast cancer cells): 16.4 µM
- IC50 (VEGFR-2 kinase): 0.465 ± 0.046 µM
SMILES: CC(=O)c1ccc(NC(=O)CN2CCN(c3nc4ccccc4[nH]c3=O)CC2)cc1 [Compound 13f, N-(4-acetylphenyl)-2-(4-(3-oxo-3,4-dihydroquinoxalin-2-yl)piperazin-1-yl)acetamide]
- IC50 (WISH normal cell line): 54.8 µM

- IC50 (A549 lung cancer cells): 10.5 µM
- IC50 [1]: 19.4 µM
- IC50 (MDA breast cancer cells): 24.6 µM
SMILES: O=C(CN1CCN(c2nc3ccccc3[nH]c2=O)CC1)Nc1ccc([N+](=O)[O-])cc1 [Compound 13g, N-(4-nitrophenyl)-2-(4-(3-oxo-3,4-dihydroquinoxalin-2-yl)piperazin-1-yl)acetamide]
- IC50 (WISH normal cell line): 38.6 µM
